We go through eight compounds from ChEMBL document CHEMBL2163344, “Immunomodulatory properties of novel nucleotide oligomerization domain 2 (nod2) agonistic desmuramyldipeptides” (J Med Chem, 2012).

For series [1], the target named is T1, Toll-like receptor 9 (Homo sapiens) (UniProt Q9NR96).
T1 sequence (whole entry): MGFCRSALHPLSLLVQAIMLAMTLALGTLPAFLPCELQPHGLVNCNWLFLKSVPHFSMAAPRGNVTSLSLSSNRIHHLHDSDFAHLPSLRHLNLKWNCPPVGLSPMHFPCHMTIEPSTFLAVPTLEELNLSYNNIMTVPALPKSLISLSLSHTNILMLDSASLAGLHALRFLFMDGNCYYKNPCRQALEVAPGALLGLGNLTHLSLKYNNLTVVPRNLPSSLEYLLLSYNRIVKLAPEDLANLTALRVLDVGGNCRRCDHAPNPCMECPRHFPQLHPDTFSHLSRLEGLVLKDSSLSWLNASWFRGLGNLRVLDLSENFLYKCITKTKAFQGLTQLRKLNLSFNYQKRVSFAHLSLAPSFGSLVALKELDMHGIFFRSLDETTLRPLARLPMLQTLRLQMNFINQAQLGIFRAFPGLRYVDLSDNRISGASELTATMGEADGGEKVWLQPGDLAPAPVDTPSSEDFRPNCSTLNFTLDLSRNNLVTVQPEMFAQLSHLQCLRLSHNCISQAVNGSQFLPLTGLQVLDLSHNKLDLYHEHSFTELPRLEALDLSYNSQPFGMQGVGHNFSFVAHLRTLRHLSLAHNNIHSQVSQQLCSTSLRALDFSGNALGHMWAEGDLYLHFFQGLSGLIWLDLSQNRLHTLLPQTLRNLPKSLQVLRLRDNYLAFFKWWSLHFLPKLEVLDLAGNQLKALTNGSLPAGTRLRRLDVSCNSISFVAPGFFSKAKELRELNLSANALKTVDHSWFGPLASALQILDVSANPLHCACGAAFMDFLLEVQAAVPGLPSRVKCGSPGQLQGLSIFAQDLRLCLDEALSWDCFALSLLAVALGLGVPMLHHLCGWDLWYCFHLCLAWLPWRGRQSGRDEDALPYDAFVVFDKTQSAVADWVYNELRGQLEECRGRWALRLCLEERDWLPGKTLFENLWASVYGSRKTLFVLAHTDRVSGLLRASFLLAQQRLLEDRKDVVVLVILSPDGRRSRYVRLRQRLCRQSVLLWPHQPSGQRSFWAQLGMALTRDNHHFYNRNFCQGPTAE
Put plainly: Agonist activity at human TLR9 expressed in Ramos blue cells assessed as stimulation of NF-kB/AP-1 activity at 20 uM incubated for 18 hrs using quanti blue assay based SEAP reporter gene assay. In kind it is functional, cell-based. A digest of the protocol: (§1)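 Ramos-Blue control cells (TLR3/7/9 and Nod1, no Nod2; stable NF-κB/AP-1-inducible SEAP reporter) at 1 × 10^6 cells/mL, exposed 18 h to 20 μM compound. SEAP in supernatant read with QUANTI-Blue reagent (3 h, 37 °C), absorbance 640 nm; activity compared with untreated cells.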
(Reporter assays use an easily measured gene product as a stand-in for the process of interest.)

Series [2] deals with PBMC. Put plainly: Cytotoxicity against human PBMCs assessed as residual metabolic activity at 20 uM in presence of PMA and ionomycin after 18 hrs by MTS assay. In kind it is ADME, cell-based. An outline of the steps: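 Human PBMC (1 × 10^6 cells/mL, triplicate) given 20 μM compound together with PMA 3.33 ng/mL and ionomycin 500 nM for 18 h. MTS metabolic activity compared with the PMA/ionomycin-only control.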

The target in series [3] is Toll-like receptor 3 (Homo sapiens) (UniProt O15455). In words: Agonist activity at human TLR3 expressed in Ramos blue cells assessed as stimulation of NF-kB/AP-1 activity at 20 uM incubated for 18 hrs using quanti blue assay based SEAP reporter gene assay. In kind it is functional, cell-based. An outline of the steps: as §1
Sequence of Toll-like receptor 3 (Homo sapiens) (O15455 whole entry): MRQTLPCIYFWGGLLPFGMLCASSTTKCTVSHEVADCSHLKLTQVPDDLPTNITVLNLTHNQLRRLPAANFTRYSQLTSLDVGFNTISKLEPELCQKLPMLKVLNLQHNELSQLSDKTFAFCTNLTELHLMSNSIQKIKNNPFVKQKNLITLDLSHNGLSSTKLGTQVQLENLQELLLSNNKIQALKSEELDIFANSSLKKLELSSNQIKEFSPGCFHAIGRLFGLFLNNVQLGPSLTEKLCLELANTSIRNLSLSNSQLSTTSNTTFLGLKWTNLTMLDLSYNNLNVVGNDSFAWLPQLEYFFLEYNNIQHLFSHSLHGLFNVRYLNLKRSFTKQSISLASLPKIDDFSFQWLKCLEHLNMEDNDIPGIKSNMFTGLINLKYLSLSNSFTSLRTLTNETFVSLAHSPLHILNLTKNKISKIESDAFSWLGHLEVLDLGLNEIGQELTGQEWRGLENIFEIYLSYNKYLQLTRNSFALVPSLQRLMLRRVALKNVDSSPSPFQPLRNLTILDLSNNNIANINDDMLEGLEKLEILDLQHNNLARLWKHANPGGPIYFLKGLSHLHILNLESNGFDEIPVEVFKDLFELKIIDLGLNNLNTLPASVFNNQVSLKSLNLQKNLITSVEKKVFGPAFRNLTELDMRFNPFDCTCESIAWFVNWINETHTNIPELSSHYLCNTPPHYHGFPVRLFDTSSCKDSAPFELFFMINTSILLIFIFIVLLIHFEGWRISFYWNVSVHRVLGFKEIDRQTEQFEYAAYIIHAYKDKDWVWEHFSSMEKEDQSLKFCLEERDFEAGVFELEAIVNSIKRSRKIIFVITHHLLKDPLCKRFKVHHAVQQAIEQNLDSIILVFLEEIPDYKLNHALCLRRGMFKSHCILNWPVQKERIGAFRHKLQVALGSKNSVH
Series [4] deals with PBMC. In words: Immunomodulatory activity in human PBMCs assessed as increase in PMA/ionomycin-induced IL6 release at 20 uM incubated for 18 hrs by multiplexed cytokine assay. It counts as functional, cell-based. A digest of the protocol:
(§2)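 Ficoll-isolated human PBMC, 1 × 10^6 cells per well, treated with 20 μM compound (DMSO ≤0.1%) plus PMA 3.33 ng/mL and ionomycin 500 nM for 18 h at 37 °C, 5% CO2. Cell-free supernatant cytokines measured by CBA human inflammatory kit on a flow cytometer against recombinant standards. Reported as % of PMA/ionomycin-only release; duplicates, three experiments, three donors.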

For series [5], the system named is PBMC. In words: Immunomodulatory activity in human PBMCs assessed as increase in PMA/ionomycin-induced IL8 release at 20 uM incubated for 18 hrs by multiplexed cytokine assay. In kind it is functional, cell-based.
A short description of series [6]: Cytotoxicity against human PBMCs assessed as residual metabolic activity at 20 uM after 18 hrs by MTS assay. It counts as ADME, cell-based, PBMC. The following applies: read-out: Activity. A digest of the protocol:
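Ficoll-isolated human PBMC, 1 × 10^6 cells/mL in supplemented RPMI 1640 with 10% FBS, exposed 18 h to 20 μM compound (DMSO ≤0.1% final) in triplicate. Metabolic activity read by MTS (CellTiter 96 AQueous One) and expressed relative to vehicle-treated control.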

For series [7], the system named is PBMC. Put plainly: Immunomodulatory activity in human PBMCs assessed as increase in PMA/ionomycin-induced IL8 release at 0.2 to 200 uM incubated for 18 hrs by multiplexed cytokine assay. It counts as functional, cell-based. An outline of the steps:
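Human PBMC stimulated with PMA 3.33 ng/mL and ionomycin 500 nM plus compound at 0.2, 2, 20 or 200 μM for 18 h. Supernatant cytokines quantified by cytometric bead array. Compared with PMA/ionomycin-only cells; two independent experiments in duplicate, two donors, mean ± SD.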

Series [8] deals with PBMC. Put plainly: Immunomodulatory activity in human PBMCs assessed as increase in PMA/ionomycin-induced TNFalpha release incubated for 18 hrs by multiplexed cytokine assay. In kind it is functional, cell-based. An outline of the steps:
as §2

Series [9] has as its system PBMC. Put plainly: Immunomodulatory activity in human PBMCs assessed as increase in PMA/ionomycin-induced IL-1beta release incubated for 18 hrs by multiplexed cytokine assay. In kind it is functional, cell-based.
Series [10] has as its system PBMC. In words: Immunomodulatory activity in human PBMCs assessed as increase in PMA/ionomycin-induced IL8 release at 20 uM incubated for 4 to 40 hrs by multiplexed cytokine assay. It counts as functional, cell-based. An outline of the steps: (§3)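 PBMC time course: 20 μM compound with PMA 3.33 ng/mL and ionomycin 500 nM. Supernatants collected at 4, 18 and 40 h and cytokines read by cytometric bead array. Compared with PMA/ionomycin-only control; two independent experiments in duplicate, two donors.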

Series [11] concerns PBMC. In words: Immunomodulatory activity in human PBMCs assessed as increase in PMA/ionomycin-induced TNFalpha release at 20 uM by multiplexed cytokine assay. It counts as functional, cell-based. As to conditions: TDE = time-dependent effect. An outline of the steps: as §2
Series [12] relates to PBMC. In words: Immunomodulatory activity in human PBMCs assessed as increase in PMA/ionomycin-induced IL-12p70 release at 20 uM by multiplexed cytokine assay. It counts as functional, cell-based. The following applies: TDE = time-dependent effect. An outline of the steps: as §2
Series [13] deals with PBMC. Put plainly: Immunomodulatory activity in human PBMCs assessed as increase in PMA/ionomycin-induced IL-12p70 release incubated for 18 hrs by multiplexed cytokine assay. It counts as functional, cell-based.
For series [14], the system named is PBMC. In words: Immunomodulatory activity in human PBMCs assessed as increase in PMA/ionomycin-induced IL10 release at 20 uM incubated for 4 to 40 hrs by multiplexed cytokine assay. It counts as functional, cell-based. An outline of the steps: as §3
Series [15] has as its system PBMC. Put plainly: Immunomodulatory activity in human PBMCs assessed as increase in PMA/ionomycin-induced IL6 release at 20 uM by multiplexed cytokine assay. As to conditions: TDE = time-dependent effect. In kind it is functional, cell-based. An outline of the steps: as §2
The subject of series [16] is PBMC. In words: Immunomodulatory activity in human PBMCs assessed as increase in PMA/ionomycin-induced IL-1beta release at 20 uM by multiplexed cytokine assay. It counts as functional, cell-based. The following applies: TDE = time-dependent effect. An outline of the steps:
as §2

The subject of series [17] is PBMC. In words: Immunomodulatory activity in human PBMCs assessed as increase in PMA/ionomycin-induced IL6 release incubated for 18 hrs by multiplexed cytokine assay. In kind it is functional, cell-based.

Active and inactive are the calls of the source. The calls are words filed in the database; no cut-off is given here.

`CCOC(=O)CC[C@@H](NC(=O)[C@H](C)NC(=O)CCCCN1C(=O)c2ccccc2S1(=O)=O)C(N)=O`: the result (in series [1]; in series [3]; in the series on PBMC [4]; with PBMC [5]) was inactive. Further, in the series with PBMC [2], the Activity result is reported as “Non-toxic”. Besides, the viability at 18 h, 20 µM in [6] was at least 90%.
With `CCOC(=O)CC[C@@H](NC(=O)[C@H](C)NC(=O)CNC(=O)c1cc2ccccc2[nH]1)C(=O)OCC`, the outcome (in [1]; with PBMC [7]; with PBMC [10]; in series [3]; in the series on PBMC [5]; in the series with PBMC [14]) was inactive. In addition, the Activity entry with PBMC [8] was “Dose-dependent effect”; with PBMC [9] it was “Dose-dependent effect”; in the series with PBMC [2], “Non-toxic”; in the series on PBMC [11] it was “tde”; with PBMC [12] it was “tde”; in the series on PBMC [13], “Dose-dependent effect”. Moreover, the Activity entry is “tde” with PBMC [15], “tde” in the series with PBMC [16] and “Dose-dependent effect” in the series on PBMC [17]. Further, the outcome in the series on PBMC [4] was Active. Also, the viability at 18 h, 20 µM in [6] was at least 90%.
As for `CCCCOC(=O)[C@@H](CCC(N)=O)NC(=O)[C@H](C)NC(=O)[C@@H](C)O[C@H]1[C@H](O)[C@@H](CO)OC(O)[C@@H]1NC(C)=O` (some centres undefined) [MURABUTIDE], the outcome (in series [1]; in the series with PBMC [7]; with PBMC [10]; in series [3]; in the series on PBMC [5]; in the series with PBMC [14]) was inactive. For the same compound, the Activity entry in the series on PBMC [8] was “Dose-dependent effect”; with PBMC [9] it was “Dose-dependent effect”; with PBMC [2] it was “Non-toxic”; with PBMC [11], “tde”; in the series on PBMC [12], “tde”; with PBMC [13], “Dose-dependent effect”. For the same compound, the Activity entry is “tde” in the series on PBMC [15], “tde” with PBMC [16] and “Dose-dependent effect” with PBMC [17]. In [6], the viability at 18 h, 20 µM is at least 90%.
As to `CCOC(=O)CC[C@@H](NC(=O)[C@H](C)NC(=O)C1=C2c3ccccc3S(=O)(=O)N2CCC1)C(=O)OCC`, the result (in series [1]; in series [3]; in the series with PBMC [5]) was inactive. Moreover, the Activity result in the series with PBMC [2] was “Non-toxic”. The outcome in the series with PBMC [4] was Active. Also, the viability at 18 h, 20 µM in series [6] was at least 90%.
`CCOC(=O)CC[C@@H](NC(=O)[C@H](C)NC(=O)COCCN1C(=O)c2ccccc2S1(=O)=O)C(=O)OCC`: the outcome (in [1]; in series [3]; in the series on PBMC [4]; in the series on PBMC [5]) was inactive. For the same compound, the Activity result with PBMC [2] was “Non-toxic”. For the same compound, the viability at 18 h, 20 µM in [6] was at least 90%.
In the case of `CCOC(=O)CC[C@@H](NC(=O)[C@H](C)NC(=O)COCCN1C(=O)c2ccccc2S1(=O)=O)C(N)=O`, the result (in [1]; in series [3]; in the series on PBMC [4]; with PBMC [5]) was inactive. Moreover, the Activity result with PBMC [2] is “Non-toxic”. The viability at 18 h, 20 µM in series [6] was at least 90%.
As to `CCOC(=O)CC[C@@H](NC(=O)[C@H](C)NC(=O)CCCCN1C(=O)c2ccccc2S1(=O)=O)C(=O)OCC`, the result (in series [1]; in [3]; in the series on PBMC [4]; in the series on PBMC [5]) was inactive. Also, the Activity entry in the series on PBMC [2] is “Non-toxic”. For the same compound, in series [6], the viability at 18 h, 20 µM was at least 90%.
With `CCOC(=O)CC[C@@H](NC(=O)[C@H](C)NC(=O)CNC(=O)c1cc2ccccc2[nH]1)C(N)=O`, the result (in series [1]; in series [3]; with PBMC [4]; in the series with PBMC [5]) was inactive. Further, the Activity result in the series on PBMC [2] was “Non-toxic”. Moreover, the viability at 18 h, 20 µM in [6] was at least 90%.
